Assays:
[1] = biological target: Gag-Pol polyprotein (Woolly monkey sarcoma virus) (UniProt P03359); test: Inhibition of simian sarcoma virus reverse transcriptase
In short: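 SSV-1 RNA-dependent DNA polymerase purified from tissue culture fluid of 71 AP1 cells. 50 µL reaction containing 20% glycerol, 1 mM DTT, BSA, Tris-HCl pH 7.5, MnCl2, KCl, NaF, [3H]dGTP and poly(2'-O-methylC)·d(pG)12-18. Compound in Me2SO is mixed with enzyme on ice for 10 min before the cocktail is added, then incubated 45 min at 37 °C. Radioactivity in product; 50% inhibitory concentration from triplicate dose–response curves spanning 10^-3 to 10^-7 M.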

[2] = The logarithm of the reciprocal of the concentration which produces 50% inhibition of mammalian alpha DNA polymerase.
In short: (§1)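 Mammalian α or β DNA polymerase in 100 µL reaction: enzyme in 50% glycerol, 1 mM DTT, 0.5 M KCl, Tris-HCl pH 7.5; Me2SO compound; cocktail with MnCl2, NaF, [3H]dGTP, poly(2'-O-methylC)·d(pG)12-18 template. Compound added first, then enzyme, then cocktail; 45 min at 37 °C. Product radioactivity, background-corrected against Me2SO controls; 50% concentration from triplicate five-dose curves, 10^-3–10^-7 M, expressed as log(1/C).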

[3] = Partition coefficient (logP); settings: octanol/water
Gag-Pol polyprotein = Gag-Pol polyprotein (Woolly monkey sarcoma virus, UniProt P03359); test: Ability to inhibit simian sarcoma virus reverse transcriptase
In short: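 Purified SSV-1 RNA-dependent DNA polymerase from 71 AP1 culture fluids, in 20% glycerol, 1 mM dithiothreitol, 1 mg/mL BSA and 50 mM Tris-HCl pH 7.5, was held 10 min on ice with inhibitor in Me2SO. Mn2+/[3H]dGTP cocktail with poly(2'-O-methylcytidylic acid)·d(pG)12-18 template was added, then 45 min at 37 °C. Background-corrected triplicate dose series; the 50% inhibition concentration was extrapolated.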

DNA polymerase beta = DNA polymerase beta (Mus musculus, UniProt Q8K409); test: Ability to inhibit mouse beta DNA polymerase
In short: (§2)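 Enzyme in 50% glycerol, 1 mM dithiothreitol, 0.5 M KCl and 50 mM Tris-HCl pH 7.5 was premixed with inhibitor in 100% Me2SO and held on ice 10 min. Cocktail (MnCl2, KCl, NaF, BSA, [3H]dGTP, poly(2'-O-methylcytidylic acid)·d(pG)12-18) was then added. Incubation was 45 min at 37 °C.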

[4] = biological target: DNA polymerase beta (Mus musculus) (UniProt Q8K409); test: The logarithm of the reciprocal of the concentration which produces 50% inhibition of mammalian beta DNA polymerase.; in short: as §1
[5] = Ability to inhibit mouse alpha DNA polymerase; in short: as §2

Chain of Gag-Pol polyprotein (P03359 642-1310 limits assumed): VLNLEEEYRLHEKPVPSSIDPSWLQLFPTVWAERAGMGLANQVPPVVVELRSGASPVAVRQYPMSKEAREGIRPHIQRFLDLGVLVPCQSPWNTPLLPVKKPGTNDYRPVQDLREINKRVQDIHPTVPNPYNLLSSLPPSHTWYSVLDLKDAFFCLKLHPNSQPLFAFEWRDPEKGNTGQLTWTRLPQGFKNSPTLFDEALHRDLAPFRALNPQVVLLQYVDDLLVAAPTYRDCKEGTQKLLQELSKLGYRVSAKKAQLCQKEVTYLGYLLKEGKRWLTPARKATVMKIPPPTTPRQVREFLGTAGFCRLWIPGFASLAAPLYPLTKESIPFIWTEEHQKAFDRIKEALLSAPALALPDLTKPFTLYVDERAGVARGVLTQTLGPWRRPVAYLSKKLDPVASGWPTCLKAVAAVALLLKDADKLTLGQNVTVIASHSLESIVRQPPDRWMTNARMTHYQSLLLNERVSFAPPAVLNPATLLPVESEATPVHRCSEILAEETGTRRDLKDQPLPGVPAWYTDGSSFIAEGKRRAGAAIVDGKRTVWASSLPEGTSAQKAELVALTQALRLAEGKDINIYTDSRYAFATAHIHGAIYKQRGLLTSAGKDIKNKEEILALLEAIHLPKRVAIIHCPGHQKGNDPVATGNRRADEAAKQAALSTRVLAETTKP
Chain of Gag-Pol polyprotein (Woolly monkey sarcoma virus) (P03359 whole entry): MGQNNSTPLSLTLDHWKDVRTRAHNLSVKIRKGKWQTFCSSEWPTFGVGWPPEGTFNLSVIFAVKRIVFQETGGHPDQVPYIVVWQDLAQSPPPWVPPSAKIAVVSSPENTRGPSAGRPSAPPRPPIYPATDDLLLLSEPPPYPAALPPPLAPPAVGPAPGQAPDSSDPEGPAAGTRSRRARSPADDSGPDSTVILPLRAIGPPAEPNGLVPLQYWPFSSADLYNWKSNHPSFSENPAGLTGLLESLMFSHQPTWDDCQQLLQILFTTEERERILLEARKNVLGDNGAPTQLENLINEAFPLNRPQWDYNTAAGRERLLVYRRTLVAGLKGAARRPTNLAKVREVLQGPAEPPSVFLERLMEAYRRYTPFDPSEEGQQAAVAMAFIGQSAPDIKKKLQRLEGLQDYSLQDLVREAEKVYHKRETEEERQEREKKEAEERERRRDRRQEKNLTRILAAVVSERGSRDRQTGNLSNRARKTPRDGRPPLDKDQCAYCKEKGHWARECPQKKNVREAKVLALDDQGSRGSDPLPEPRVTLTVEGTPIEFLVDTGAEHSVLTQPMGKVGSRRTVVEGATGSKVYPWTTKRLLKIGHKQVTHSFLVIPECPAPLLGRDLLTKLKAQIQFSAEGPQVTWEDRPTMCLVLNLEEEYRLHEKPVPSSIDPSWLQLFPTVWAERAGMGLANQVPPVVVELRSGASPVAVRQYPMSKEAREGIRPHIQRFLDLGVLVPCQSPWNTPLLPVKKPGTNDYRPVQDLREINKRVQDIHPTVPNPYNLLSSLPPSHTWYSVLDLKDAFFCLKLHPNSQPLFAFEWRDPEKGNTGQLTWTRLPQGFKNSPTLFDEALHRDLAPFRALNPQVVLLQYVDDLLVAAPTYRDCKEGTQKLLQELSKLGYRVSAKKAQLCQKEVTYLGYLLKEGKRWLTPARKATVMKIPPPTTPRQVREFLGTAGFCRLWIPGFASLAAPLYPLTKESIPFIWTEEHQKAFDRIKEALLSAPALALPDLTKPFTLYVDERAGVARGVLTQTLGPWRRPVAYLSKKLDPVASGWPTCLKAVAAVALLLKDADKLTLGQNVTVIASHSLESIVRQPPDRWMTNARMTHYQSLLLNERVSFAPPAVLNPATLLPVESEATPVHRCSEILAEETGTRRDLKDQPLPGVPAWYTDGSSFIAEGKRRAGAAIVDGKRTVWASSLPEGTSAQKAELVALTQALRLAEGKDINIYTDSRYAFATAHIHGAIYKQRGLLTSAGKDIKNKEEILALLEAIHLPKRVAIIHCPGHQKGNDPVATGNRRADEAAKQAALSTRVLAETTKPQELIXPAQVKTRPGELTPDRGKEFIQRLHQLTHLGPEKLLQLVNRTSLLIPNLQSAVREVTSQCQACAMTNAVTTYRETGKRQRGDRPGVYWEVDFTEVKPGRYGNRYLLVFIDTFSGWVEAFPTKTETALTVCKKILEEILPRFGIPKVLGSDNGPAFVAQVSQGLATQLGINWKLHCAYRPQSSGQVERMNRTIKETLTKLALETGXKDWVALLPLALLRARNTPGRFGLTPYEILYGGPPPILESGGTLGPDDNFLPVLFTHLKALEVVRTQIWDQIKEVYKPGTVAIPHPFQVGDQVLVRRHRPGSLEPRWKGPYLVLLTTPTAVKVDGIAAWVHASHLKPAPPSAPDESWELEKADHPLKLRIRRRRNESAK

Log 1/C [1] | Log 1/C [2] | logP ([3]; logP) | IC50 (Gag-Pol polyprotein; read-out: IC50) [µM] | IC50 (DNA polymerase beta; read-out: IC50) [µM] | Log 1/C [4] | IC50 [5] [M l-1] | logP [3] | IC50 (DNA polymerase beta) [M l-1] | IC50 (Gag-Pol polyprotein) [M l-1] | Structure (SMILES)
4.87 | 4.19 | 3.85 | 13.5 | 45 | 4.35 | 0.00006500000000000002 |  |  |  | CCCN(CCC)/N=C/c1cc2c3c4c(C)c(O)c2c(O)c1NC(=O)/C(C)=C\C=C\C(C)C(O)C(C)C(O)C(C)C(OC(C)=O)C(C)C(OC)/C=C/OC(C)(O4)C3=O (configuration not stated)
 |  | 1.12 |  |  |  |  |  |  |  | COC1/C=C/OC2(C)Oc3c(C)c(O)c4c(O)c(c(/C=N/N5CCNCC5)cc4c3C2=O)NC(=O)/C(C)=C\C=C\C(C)C(O)C(C)C(O)C(C)C(OC(C)=O)C1C (configuration not stated)
 |  |  | 42 |  |  | 0.00034 |  | 0.00015 |  | COC1/C=C/OC2(C)Oc3c(C)c(O)c4c(O)c(c(/C=N/N5CCN(C)CC5)cc4c3C2=O)NC(=O)/C(C)=C\C=C\C(C)C(O)C(C)C(O)C(C)C(OC(C)=O)C1C (configuration not stated)
2.64 | 2.64 | 0.11 | 13 |  | 2.64 | 0.00023 |  | 0.00037 |  | COC1/C=C/OC2(C)Oc3c(C)c(O)c4c(O)c(c(O)cc4c3C2=O)NC(=O)/C(C)=C\C=C\C(C)C(O)C(C)C(O)C(C)C(OC(C)=O)C1C (configuration not stated)
4.4 | 3 | 1.55 | 40 |  | 3 | 0.001 |  | 0.0011 |  | CCN(CC)Cc1cc2c3c4c(C)c(O)c2c(O)c1NC(=O)/C(C)=C\C=C\C(C)C(O)C(C)C(O)C(C)C(OC(C)=O)C(C)C(OC)/C=C/OC(C)(O4)C3=O (configuration not stated)
2.84 | 2.52 | 1.76 |  |  | 2.38 | 0.003 |  | 0.0042 | 0.00145 | COC1/C=C/OC2(C)Oc3c(C)c(O)c4c(O)c(c(CN5CCNCC5)cc4c3C2=O)NC(=O)/C(C)=C\C=C\C(C)C(O)C(C)C(O)C(C)C(OC(C)=O)C1C (configuration not stated)
4.77 | 3.62 | 2.75 | 17 |  | 3.62 | 0.00024 |  | 0.00024 |  | COC1/C=C/OC2(C)Oc3c(C)c(O)c4c(O)c(c(/C=N/N5CCCC5)cc4c3C2=O)NC(=O)/C(C)=C\C=C\C(C)C(O)C(C)C(O)C(C)C(OC(C)=O)C1C (configuration not stated)
 |  | 2.75 |  |  |  |  |  |  |  | COC1/C=C/OC2(C)Oc3c(C)c(O)c4c(O)c(c(/C=N/N5CCCCCC5)cc4c3C2=O)NC(=O)/C(C)=C\C=C\C(C)C(O)C(C)C(O)C(C)C(OC(C)=O)C1C (configuration not stated)
4.6 | 3.78 | 2 | 25 | 16 | 4.8 | 0.000165 |  |  |  | COC1/C=C/OC2(C)Oc3c(C)c(O)c4c(O)c(c(/C=N/N5CCN(N)CC5)cc4c3C2=O)NC(=O)/C(C)=C\C=C\C(C)C(O)C(C)C(O)C(C)C(OC(C)=O)C1C (configuration not stated)
 |  | 3.66 |  |  |  |  |  |  |  | CCCCN(CCCC)/N=C/c1cc2c3c4c(C)c(O)c2c(O)c1NC(=O)/C(C)=C\C=C\C(C)C(O)C(C)C(O)C(C)C(OC(C)=O)C(C)C(OC)/C=C/OC(C)(O4)C3=O (configuration not stated)
 |  | 2.35 |  |  |  |  |  |  |  | COC1/C=C/OC2(C)Oc3c(C)c(O)c4c(O)c(c(/C=N/N5CCCCC5)cc4c3C2=O)NC(=O)/C(C)=C\C=C\C(C)C(O)C(C)C(O)C(C)C(OC(C)=O)C1C (configuration not stated)
5.36 | 4.36 | 3.47 | 4.4 | 48 | 4.32 | 0.000043 |  |  |  | CCCCCN(CCCCC)/N=C/c1cc2c3c4c(C)c(O)c2c(O)c1NC(=O)/C(C)=C\C=C\C(C)C(O)C(C)C(O)C(C)C(OC(C)=O)C(C)C(OC)/C=C/OC(C)(O4)C3=O (configuration not stated)
 |  | 3.51 |  |  |  |  |  |  |  | CCCCCCN(CCCCCC)/N=C/c1cc2c3c4c(C)c(O)c2c(O)c1NC(=O)/C(C)=C\C=C\C(C)C(O)C(C)C(O)C(C)C(OC(C)=O)C(C)C(OC)/C=C/OC(C)(O4)C3=O (configuration not stated)

The remaining lines, values behind:

Structure (SMILES) | Log 1/C [1] | Log 1/C [2] | logP ([3]; logP) | IC50 (Gag-Pol polyprotein; read-out: IC50) [µM] | IC50 (DNA polymerase beta; read-out: IC50) [µM] | Log 1/C [4] | IC50 [5] [M l-1] | logP [3] | IC50 (DNA polymerase beta) [M l-1] | IC50 (Gag-Pol polyprotein) [M l-1]
CCCCCCCCN(CCCCCCCC)/N=C/c1cc2c3c4c(C)c(O)c2c(O)c1NC(=O)/C(C)=C\C=C\C(C)C(O)C(C)C(O)C(C)C(OC(C)=O)C(C)C(OC)/C=C/OC(C)(O4)C3=O (stereo in doubt; 8) [listing 1 of 2 here] |  |  |  | 3.2 | 7.4 |  | 0.000024 | 3.62 |  | 
COC1/C=C/OC2(C)Oc3c(C)c(O)c4c(O)c(c(/C=N/N5C(C)CC(Cc6ccccc6)CC5C)cc4c3C2=O)NC(=O)/C(C)=C\C=C\C(C)C(O)C(C)C(O)C(C)C(OC(C)=O)C1C (configuration not stated) |  |  | 6.3 |  |  |  |  |  |  | 
COC1/C=C/OC2(C)Oc3c(C)c(O)c4c(O)c(c(/C=N/OC(c5ccccc5)c5ccccc5)cc4c3C2=O)NC(=O)/C(C)=C\C=C\C(C)C(O)C(C)C(O)C(C)C(OC(C)=O)C1C (configuration not stated) | 5.6 | 4.62 | 4.96 | 2.5 | 10 | 5 | 0.000024 |  |  | 
COC1/C=C/OC2(C)Oc3c(C)c(O)c4c(O)c(c(/C=N/N5CCCCCCC5)cc4c3C2=O)NC(=O)/C(C)=C\C=C\C(C)C(O)C(C)C(O)C(C)C(OC(C)=O)C1C (configuration not stated) |  |  | 3.1 |  |  |  |  |  |  | 
NN1CCNCC1 |  |  | -0.29 |  |  |  |  |  |  | 
COC1/C=C/OC2(C)Oc3c(C)c(O)c4c(O)c(c(/C=N/N5CCCCCCCCCCCCCCC5)cc4c3C2=O)NC(=O)/C(C)=C\C=C\C(C)C(O)C(C)C(O)C(C)C(OC(C)=O)C1C (stereo in doubt; 18) [listing 1 of 2 here] | 5.19 | 4.6 |  |  |  | 4.66 |  |  |  | 
COC1/C=C/OC2(C)Oc3c(C)c(O)c4c(O)c(c(/C=N/N5C(C)CN(Cc6ccc(C#N)cc6)CC5C)cc4c3C2=O)NC(=O)/C(C)=C\C=C\C(C)C(O)C(C)C(O)C(C)C(OC(C)=O)C1C (configuration not stated) | 4.8 | 4.33 | 3.71 | 16 | 22 | 4.66 | 0.000047 |  |  | 
COC1/C=C/OC2(C)Oc3c(C)c(O)c4c(O)c(c(/C=N/N5CCCCCCCCCCCCCCC5)cc4c3C2=O)NC(=O)/C(C)=C\C=C\C(C)C(O)C(C)C(O)C(C)C(OC(C)=O)C1C (stereo in doubt; 31) |  |  |  |  |  |  |  | 5.55 |  | 
CCCCCCCCN(CCCCCCCC)/N=C/c1cc2c3c4c(C)c(O)c2c(O)c1NC(=O)/C(C)=C\C=C\C(C)C(O)C(C)C(O)C(C)C(OC(C)=O)C(C)C(OC)/C=C/OC(C)(O4)C3=O (stereo in doubt; 8) [listing 2 of 2 here] | 5.49 | 4.62 |  |  |  | 5.13 |  |  |  | 
COC1/C=C/OC2(C)Oc3c(C)c(O)c4c(O)c(c(/C=N/Nc5ccc([N+](=O)[O-])cc5[N+](=O)[O-])cc4c3C2=O)NC(=O)/C(C)=C\C=C\C(C)C(O)C(C)C(O)C(C)C(OC(C)=O)C1C (configuration not stated) | 5.26 | 4.35 | 3.81 | 5.4 | 50 | 4.3 | 0.000045 |  |  | 
CCCCCCCCN(CCCCCCCC)/N=C/c1cc2c3c4c(C)c(O)c2c(O)c1NC(=O)/C(C)=C\C=C\C(C)C(O)C(C)C(O)C(C)C(OC(C)=O)C(C)C(OC)/C=C/OC(C)(O4)C3=O (stereo in doubt; 35) |  |  | 3.6 |  |  |  |  |  |  | 
COC1/C=C/OC2(C)Oc3c(C)c(O)c4c(O)c(c(/C=N/N5CCCCCCCCCCCC5)cc4c3C2=O)NC(=O)/C(C)=C\C=C\C(C)C(O)C(C)C(O)C(C)C(OC(C)=O)C1C (stereo in doubt; 30) |  |  |  |  |  |  |  | 4.65 |  | 
COC1/C=C/OC2(C)Oc3c(C)c(O)c4c(O)c(c(/C=N/N5CCN(Cc6ccccc6)CC5)cc4c3C2=O)NC(=O)/C(C)=C\C=C\C(C)C(O)C(C)C(O)C(C)C(OC(C)=O)C1C (configuration not stated) |  |  | 3.36 |  |  |  |  |  |  | 
COC1/C=C/OC2(C)Oc3c(C)c(O)c4c(O)c(c(/C=N/N5CCCCCCCCCCCC5)cc4c3C2=O)NC(=O)/C(C)=C\C=C\C(C)C(O)C(C)C(O)C(C)C(OC(C)=O)C1C (stereo in doubt; 17) [listing 1 of 2 here] |  |  | 4.75 | 3.3 | 19 |  | 0.000024 |  |  | 
COC1/C=C/OC2(C)Oc3c(C)c(O)c4c(O)c(c(/C=N/N5CCCCCCCC5)cc4c3C2=O)NC(=O)/C(C)=C\C=C\C(C)C(O)C(C)C(O)C(C)C(OC(C)=O)C1C (configuration not stated) |  |  | 3.45 |  |  |  |  |  |  | 
COC1/C=C/OC2(C)Oc3c(C)c(O)c4c(O)c(c(/C=N/N5CCCCCCCCCCCCCCC5)cc4c3C2=O)NC(=O)/C(C)=C\C=C\C(C)C(O)C(C)C(O)C(C)C(OC(C)=O)C1C (stereo in doubt; 18) [listing 2 of 2 here] |  |  | 6.05 | 6.5 | 22 |  | 0.000025 |  |  | 
COC1/C=C/OC2(C)Oc3c(C)c(O)c4c(O)c(c(/C=N/N5CCCCCCCCCCCC5)cc4c3C2=O)NC(=O)/C(C)=C\C=C\C(C)C(O)C(C)C(O)C(C)C(OC(C)=O)C1C (stereo in doubt; 17) [listing 2 of 2 here] | 5.48 | 4.62 |  |  |  | 4.72 |  |  |  | 

From ChEMBL document CHEMBL1121400, “Quantitative structure--activity correlations of rifamycins as inhibitors of viral RNA-directed DNA polymerase and mammalian alpha and beta DNA polymerases” (J Med Chem, 1980)
